≈ marks a conversion by molar mass, not a printed value. Calls of active or inactive are those of the source. The calls are words filed in the database; no cut-off is given here.
How the values were obtained:
Vasopressin V2 receptor [1] = biological target: T1, Vasopressin V2 receptor (Homo sapiens, UniProt P30518); experiment: Agonist activity at human vasopressin V2 receptor expressed in CHO cells assessed as cAMP accumulation after 30 mins by TR-FRET based HTRF assay; type: functional, cell-based
T1 sequence (P30518 whole entry): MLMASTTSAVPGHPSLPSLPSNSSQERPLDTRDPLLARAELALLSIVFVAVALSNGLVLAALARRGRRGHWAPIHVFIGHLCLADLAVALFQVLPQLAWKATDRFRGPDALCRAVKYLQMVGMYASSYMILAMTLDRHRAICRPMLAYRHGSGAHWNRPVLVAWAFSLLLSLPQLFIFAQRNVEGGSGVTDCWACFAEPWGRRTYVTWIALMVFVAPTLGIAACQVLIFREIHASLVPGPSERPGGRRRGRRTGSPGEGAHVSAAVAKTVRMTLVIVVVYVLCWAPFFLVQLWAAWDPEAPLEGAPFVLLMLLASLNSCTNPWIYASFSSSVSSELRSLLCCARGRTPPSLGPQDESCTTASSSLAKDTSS
In short: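 CHO cells stably expressing human V2R, 5 × 10^3 per well on polyornithine, used 24 h after seeding. Cells lysed and cAMP read by HTRF (TR-FRET). Kact/Kinact from three independent experiments in triplicate, mean ± SEM.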

Vasopressin V2 receptor [2] = biological target: T1, Vasopressin V2 receptor; experiment: Displacement of [3H]-AVP from human vasopressin V2 receptor expressed in CHO cells after 30 mins; type: cell-based
[3] = Solubility of the compound in HEPES buffer at pH 7.4 after 24 hrs; type: physicochemical
In short: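 Solubility measured in pH 7.4 HEPES buffer after 24 h incubation at 22 °C.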

Vasopressin V2 receptor [4] = biological target: T1, Vasopressin V2 receptor; experiment: Antagonist activity at human vasopressin V2 receptor expressed in CHO cells assessed as inhibition of AVP-induced cAMP accumulation after 30 mins by TR-FRET based HTRF assay; type: functional, cell-based
In short: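 CHO cells stably expressing human V2R, 5 × 10^3 per well on polyornithine, used 24 h after seeding. Incubated 30 min at 37 °C with compound (10−12 to 10−5 M) plus phosphodiesterase inhibitor RO 201724 0.1 mM. Antagonist mode run with 1 nM AVP. Cells lysed and cAMP read by HTRF (TR-FRET). Kact/Kinact from three independent experiments in triplicate, mean ± SEM.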

Vasopressin V1a receptor [5] = biological target: T2, Vasopressin V1a receptor (Homo sapiens, UniProt P37288); experiment: Binding affinity to vasopressin V1a receptor
In short: (§1)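 Membranes (5 μg protein) from CHO cells stably expressing human V2R, V1aR, V1bR or OTR. Incubated 30 min at 30 °C in 50 mM Tris-HCl pH 7.4, 5 mM MgCl2, 1 mg/mL BSA with [3H]-AVP (1−2 nM) and competitor from 100 pM to 100 μM. Nonspecific binding with 10 μM AVP. GF/C filtration; Ki by nonlinear least-squares regression. Triplicate, at least three membrane batches.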
Target sequence in this assay (P37288 whole entry): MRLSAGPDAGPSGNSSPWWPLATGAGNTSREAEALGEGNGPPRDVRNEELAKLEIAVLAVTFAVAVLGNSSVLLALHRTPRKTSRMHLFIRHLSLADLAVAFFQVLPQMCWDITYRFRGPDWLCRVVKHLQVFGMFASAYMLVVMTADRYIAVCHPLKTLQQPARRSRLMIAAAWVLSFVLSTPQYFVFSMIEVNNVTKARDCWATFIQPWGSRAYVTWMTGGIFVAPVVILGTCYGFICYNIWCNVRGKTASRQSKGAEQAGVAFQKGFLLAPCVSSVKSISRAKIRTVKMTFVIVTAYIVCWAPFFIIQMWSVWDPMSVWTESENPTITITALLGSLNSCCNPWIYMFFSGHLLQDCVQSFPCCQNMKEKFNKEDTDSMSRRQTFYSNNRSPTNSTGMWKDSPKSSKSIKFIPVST

Oxytocin receptor [6] = biological target: T3, Oxytocin receptor (Homo sapiens, UniProt P30559); experiment: Binding affinity to oxytocin receptor; in short: as §1
T3 sequence (P30559 whole entry): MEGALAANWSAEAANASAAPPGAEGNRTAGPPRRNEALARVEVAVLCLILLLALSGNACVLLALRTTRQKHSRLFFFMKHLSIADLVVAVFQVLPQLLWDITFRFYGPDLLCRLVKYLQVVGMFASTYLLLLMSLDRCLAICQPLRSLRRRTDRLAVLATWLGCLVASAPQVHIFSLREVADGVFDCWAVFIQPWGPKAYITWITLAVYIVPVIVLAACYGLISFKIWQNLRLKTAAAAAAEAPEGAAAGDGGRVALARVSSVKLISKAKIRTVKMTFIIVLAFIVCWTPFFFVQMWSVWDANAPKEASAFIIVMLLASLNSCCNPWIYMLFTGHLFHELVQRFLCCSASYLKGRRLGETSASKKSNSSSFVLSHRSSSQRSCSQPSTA

[7] = biological target: T4, Muscarinic acetylcholine receptor M1 (Homo sapiens, UniProt P11229); experiment: Binding affinity to human muscarinic M1 receptor
T4 sequence (P11229 whole entry): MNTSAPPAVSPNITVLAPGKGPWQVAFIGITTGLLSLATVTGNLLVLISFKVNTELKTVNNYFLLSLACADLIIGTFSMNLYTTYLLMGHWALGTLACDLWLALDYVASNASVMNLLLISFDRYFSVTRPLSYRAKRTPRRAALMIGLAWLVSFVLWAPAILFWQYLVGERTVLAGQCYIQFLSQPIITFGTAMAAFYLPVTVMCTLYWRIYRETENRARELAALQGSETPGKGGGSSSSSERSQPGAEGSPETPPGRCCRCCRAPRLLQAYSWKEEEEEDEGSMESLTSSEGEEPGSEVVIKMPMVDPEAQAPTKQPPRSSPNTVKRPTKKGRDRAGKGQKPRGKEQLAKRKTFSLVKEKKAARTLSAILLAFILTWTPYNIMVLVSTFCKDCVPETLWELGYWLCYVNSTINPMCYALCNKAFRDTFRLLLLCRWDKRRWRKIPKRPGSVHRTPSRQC

Vasopressin V1b receptor = biological target: T5, Vasopressin V1b receptor (Homo sapiens, UniProt P47901); experiment: Displacement of [3H]-AVP from human vasopressin V1b receptor expressed in CHO cells after 30 mins; type: cell-based
T5 sequence (P47901 whole entry): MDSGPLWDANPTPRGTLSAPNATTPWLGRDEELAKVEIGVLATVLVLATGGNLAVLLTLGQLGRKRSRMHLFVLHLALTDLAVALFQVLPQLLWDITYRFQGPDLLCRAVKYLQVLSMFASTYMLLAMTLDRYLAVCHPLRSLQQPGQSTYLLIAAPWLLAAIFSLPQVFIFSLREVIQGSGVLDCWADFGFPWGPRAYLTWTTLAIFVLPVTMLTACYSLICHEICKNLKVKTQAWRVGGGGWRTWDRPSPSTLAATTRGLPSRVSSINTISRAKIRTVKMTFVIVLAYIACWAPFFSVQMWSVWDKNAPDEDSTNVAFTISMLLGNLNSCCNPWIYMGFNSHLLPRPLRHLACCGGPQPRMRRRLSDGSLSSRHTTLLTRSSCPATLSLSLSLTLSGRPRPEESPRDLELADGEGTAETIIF

Vasopressin V1a receptor [8] = biological target: T2, Vasopressin V1a receptor; experiment: Displacement of [3H]-AVP from human vasopressin V1a receptor expressed in CHO cells at 10 uM after 30 mins; type: cell-based
In short: (§2)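 Human OTR, V1aR or V1bR membranes from CHO cells, [3H]-AVP displacement with compound at a single 10 μM concentration, 30 min at 30 °C in Tris-HCl pH 7.4/MgCl2/BSA buffer.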
Target sequence in this assay (P37288 whole entry, looked up): as the sequence (P37288 whole entry) above

[9] = biological target: T6, Vasopressin V1b receptor (Homo sapiens) (UniProt P47901); experiment: Displacement of [3H]-AVP from human vasopressin V1b receptor expressed in CHO cells at 10 uM after 30 mins; type: cell-based; in short: as §2
T6 sequence (whole entry): T5 sequence (P47901 whole entry)

Vasopressin V1a receptor [10] = biological target: T2, Vasopressin V1a receptor; experiment: Displacement of [3H]-AVP from human vasopressin V1a receptor expressed in CHO cells after 30 mins; type: cell-based
Target sequence in this assay (P37288 whole entry): as the sequence (P37288 whole entry) above

[11] = biological target: T7, Oxytocin receptor (Homo sapiens) (UniProt P30559); experiment: Displacement of [3H]-AVP from human oxytocin receptor expressed in CHO cells at 10 uM after 30 mins; type: cell-based; in short: as §2
T7 sequence (whole entry): T3 sequence (P30559 whole entry)

Oxytocin receptor [12] = biological target: T3, Oxytocin receptor; experiment: Displacement of [3H]-AVP from human oxytocin receptor expressed in CHO cells after 30 mins; type: cell-based

SMILES	Activity (Vasopressin V2 receptor [1])	Ki (Vasopressin V2 receptor [2])	solubility at 24 h [3]	Kb (Vasopressin V2 receptor [4])	inhibition (Vasopressin V2 receptor [4])	Ki (Vasopressin V1a receptor [5])	Ki (Oxytocin receptor [6])	Ki [7]	Ki (Vasopressin V1b receptor)	inhibition (Vasopressin V1a receptor [8])	inhibition [9]	Ki (Vasopressin V1a receptor [10])	inhibition [11]	Ki (Oxytocin receptor [12])
CCN(CC)c1ccc2c(-c3ccc(S(=O)(=O)NCCOCCOCCOCCC(=O)NC4CCCN(C(=O)c5ccc(NC(=O)c6ccccc6-c6ccccc6)cc5)c5ccccc54)cc3S(=O)(=O)[O-])c3ccc(=[N+](CC)CC)cc-3oc2c1 (stereo unspecified)	inactive	16.8 nM	6.2 µM (≈ 7.47 µg/mL)	8.91 nM	Dose-dependent effect	–	–	–	–	–	–	–	–	–
CCN(CC)c1ccc2c(-c3ccc(S(=O)(=O)N4CCN(CCC(=O)NC5CCCN(C(=O)c6ccc(NC(=O)c7ccccc7-c7ccccc7)cc6)c6ccccc65)CC4)cc3S(=O)(=O)[O-])c3ccc(=[N+](CC)CC)cc-3oc2c1 (stereo unspecified)	inactive	12.7 nM	3.7 µM (≈ 4.23 µg/mL)	2.03 nM	Dose-dependent effect	–	–	–	–	–	–	–	–	–
CCN(CC)c1ccc2c(-c3ccc(S(=O)(=O)NC4CCCN(C(=O)c5ccc(NC(=O)c6ccccc6-c6ccccc6)cc5)c5ccccc54)cc3S(=O)(=O)[O-])c3ccc(=[N+](CC)CC)cc-3oc2c1 (stereo unspecified)	inactive	25.3 nM	2.1 µM (≈ 2.1 µg/mL)	3.8 nM	Dose-dependent effect	–	–	–	–	–	–	–	–	–

Results, then the compound that gave them:

Activity (Vasopressin V2 receptor [1])	Ki (Vasopressin V2 receptor [2])	solubility at 24 h [3]	Kb (Vasopressin V2 receptor [4])	inhibition (Vasopressin V2 receptor [4])	Ki (Vasopressin V1a receptor [5])	Ki (Oxytocin receptor [6])	Ki [7]	Ki (Vasopressin V1b receptor)	inhibition (Vasopressin V1a receptor [8])	inhibition [9]	Ki (Vasopressin V1a receptor [10])	inhibition [11]	Ki (Oxytocin receptor [12])	SMILES
inactive	–	–	–	Dose-dependent effect	195 nM	660 nM	–	–	–	–	–	–	–	Cc1ccccc1C(=O)Nc1ccc(C(=O)N2CCCC(N(C)C)c3ccccc32)cc1 (stereo unspecified) [MOZAVAPTAN]
–	–	–	–	–	–	–	> 1000 nM	–	–	–	–	–	–	O=C(CCC1=[N+]2C(C=C1)Cc1ccc(-c3cccs3)n1[B-]2(F)F)NCCN1CCN(CC(=O)N2c3ccccc3C(=O)Nc3cccnc32)CC1 (stereo unspecified)
inactive	7.6 nM	3.1 µM (≈ 3.41 µg/mL)	0.66 nM	Dose-dependent effect	–	–	–	–	–	–	–	–	–	CCN(CC)c1ccc2c(-c3ccc(S(=O)(=O)NCCCCC(=O)NC4CCCN(C(=O)c5ccc(NC(=O)c6ccccc6-c6ccccc6)cc5)c5ccccc54)cc3S(=O)(=O)[O-])c3ccc(=[N+](CC)CC)cc-3oc2c1 (stereo unspecified)
inactive	4 nM	2.1 µM (≈ 2.85 µg/mL)	1.96 nM	Dose-dependent effect	–	–	–	> 10000 nM	< 50%	< 50%	> 10000 nM	< 50%	> 10000 nM	CCN(CC)c1ccc2c(-c3ccc(S(=O)(=O)NCCOCCOCCOCCn4cc(CNC(=O)CCC(=O)NC5CCCN(C(=O)c6ccc(NC(=O)c7ccccc7-c7ccccc7)cc6)c6ccccc65)nn4)cc3S(=O)(=O)[O-])c3ccc(=[N+](CC)CC)cc-3oc2c1 (stereo unspecified)
